Entries after “also recorded” stand apart in the source; their conditions may differ.
How the values were obtained:
[1] = Phase 1 first-in-human trial: safety and tolerability; format: in vivo
Method in brief: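 In an open-label, non-randomized dose escalation, the test compound was given orally once daily for 28-day cycles at 20–1,200 mg. Cohorts started as single patients, with intrapatient escalation allowed. The primary endpoints were DLT and MTD. Patients were hospitalized during ramp-up, with oral antihyperuricemic agents and hydration ≥ 72 h before the first dose plus IV hydration. AEs were counted once per patient. The safety population was all patients receiving ≥ 1 dose, analysed descriptively.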

[2] = tested on: patients with relapsed or refractory CLL/SLL; experiment: Phase 1 trial: antitumor response in patients with R/R CLL/SLL; format: in vivo, human
Method in brief: (§1)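 Patients took the oral test compound once daily in 28-day cycles. Disease was assessed at baseline and then every 8 weeks from Cycle 3, using disease-specific scans, bone marrow biopsy/aspirate and hematologic and biochemical labs. MRD was checked in peripheral blood in patients reaching CR. ORR was reported with 95% CI, and missing data were not imputed.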

[3] = tested on: patients with other hematologic malignancies (NHL, MM, myeloid malignancy, HCL, Castleman disease); experiment: Phase 1 trial: antitumor response in patients without CLL/SLL; format: in vivo, human
Method in brief: as §1

[4] = Clinical plasma pharmacokinetics; format: in vivo, human
Method in brief: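 Oral test compound was given once daily at doses of 20 to 1,200 mg. Plasma levels were measured by LC-MS/MS (LLOQ 5 ng/mL). Cmax, AUC0-24h and accumulation ratio came from noncompartmental analysis.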

patients with CLL/SLL = experiment: Absolute lymphocyte count; format: in vivo, human; details: for Mean decrease in ALC: 23 patients with CLL/SLL
Method in brief: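 Adults with R/R CLL/SLL took the test compound orally once daily in 28-day cycles. ALC was tracked from ramp-up D1 to C1D1 and to C2D1. A subset with baseline mean ALC > 25 × 10³/μL was evaluated separately.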

[5] = cited from earlier work
[6] = Castleman disease, evaluable n = 1
[7] = Myeloid malignancy (AML, MDS), evaluable n = 2
[8] = Non-CLL/SLL overall, evaluable n = 28
[9] = single oral administration, 50 mg, 1 subject
[10] = single oral administration, 100 mg, 1 subject
[11] = single oral administration, 200 mg, 2 subjects, Mean ± SD
[12] = single oral administration, 400 mg, 8 subjects, Mean ± SD
[13] = single oral administration, 600 mg, 7 subjects, Mean ± SD
[14] = single oral administration, 800 mg, 7 subjects, Mean ± SD
[15] = single oral administration, 1,000 mg, 6 subjects, Mean ± SD
[16] = single oral administration, 1,200 mg, 6 subjects, Mean ± SD

## O=C(NS(=O)(=O)c1ccc(NC[C@H]2COCCO2)c([N+](=O)[O-])c1)c1ccc(N2CCN(CC3=C(c4ccc(Cl)cc4)CC4(CCC4)CC3)CC2)cc1Oc1cnc2[nH]ccc2c1 [lisaftoclax]
[1]; 23 patients with CLL/SLL
  Grade 3 or 4 treatment-emergent increased lipase, patients: 13.0%
  Grade 3 or 4 treatment-emergent neutropenia, patients: 26.1%
  Treatment-related neutropenia, patients: 26.1%
[1]; N = 52, Grade 3/4
  Anemia, treatment-emergent adverse event: 5 (9.6) no. (%)
  Constipation, treatment-emergent adverse event: 1 (1.9) no. (%)
  Diarrhea, treatment-emergent adverse event: 1 (1.9) no. (%)
  Fatigue, treatment-emergent adverse event: 1 (1.9) no. (%)
  Headache, treatment-emergent adverse event: 2 (3.8) no. (%)
  Hypokalemia, treatment-emergent adverse event: 1 (1.9) no. (%)
  Nausea, treatment-emergent adverse event: 2 (3.8) no. (%)
  Neutropenia, treatment-emergent adverse event: 11 (21.2) no. (%)
  Peripheral edema, treatment-emergent adverse event: 2 (3.8) no. (%)
  Thrombocytopenia, treatment-emergent adverse event: 7 (13.5) no. (%)
[1]; N = 52, any grade
  Anemia, treatment-emergent adverse event: 15 (28.8) no. (%)
  Arthralgia, treatment-emergent adverse event: 8 (15.4) no. (%)
  Constipation, treatment-emergent adverse event: 13 (25.0) no. (%)
  Diarrhea, treatment-emergent adverse event: 25 (48.1) no. (%)
  Fatigue, treatment-emergent adverse event: 18 (34.6) no. (%)
  Headache, treatment-emergent adverse event: 11 (21.2) no. (%)
  Hypokalemia, treatment-emergent adverse event: 9 (17.3) no. (%)
  Nausea, treatment-emergent adverse event: 16 (30.8) no. (%)
  Neutropenia, treatment-emergent adverse event: 14 (26.9) no. (%)
  Peripheral edema, treatment-emergent adverse event: 9 (17.3) no. (%)
  Thrombocytopenia, treatment-emergent adverse event: 15 (28.8) no. (%)
  Vomiting, treatment-emergent adverse event: 12 (23.1) no. (%)
[1]; daily dose ramp-up, doses up to 1,200 mg
  Tumor lysis syndrome (TLS), clinical or laboratory: no evidence of tumor lysis syndrome; also recorded: no evidence of clinical or laboratory TLS; also recorded: no patient with CLL/SLL in this study has experienced TLS; also recorded: no clinical or laboratory evidence of TLS
[1]; doses of up to 1,200 mg
  Dose-limiting toxicity (DLT): not reached; also recorded: no dose-limiting toxicities
[1]; in contrast to navitoclax
  Changes in platelet counts: did not elicit clinically significant changes in platelet counts
[1]; in vivo
  Neutropenic sequelae, such as fever and infection: not observed
[1]; oral once daily, 20 mg to 1,200 mg, 52 patients
  Maximum tolerated dose (MTD): not reached
[2]; 4 out of 5 evaluable patients
  ORR in patients with BTKi-intolerant disease: 80.0%
[2]; CLL/SLL, evaluable n = 22
  Best response MR: 0 (0) no. (%)
  Best response PD: 0 (0) no. (%)
  Best response PR: 14 (63.6) no. (%)
  Best response SD: 8 (36.4) no. (%)
  ORR: 14 (63.6) no. (%)
[2]; CLL/SLL, 2/3
  PR (ORR) in patients with del(17p)/TP53 mutation: 66.7%
[2]; CLL/SLL, 8/10
  PR in patients with IGHV unmutated: 80.0%
[2]; CLL/SLL, 9 of 21 patients
  Patients with ≥ 70% reductions in nodal and/or splenic size: 42.9%
[2]; after 2 cycles of treatment
  Patients achieving PR among 4 patients who relapsed to prior BTKi: 1 patient
[2]; all patients
  Complete response (CR): No patient experienced a CR
[2]; patients with R/R CLL/SLL
  Median time to response: 2 (range, 2-8) cycles
[3]; 28 evaluable patients without CLL/SLL
  Clinical benefit, patients: 50.0%
[3]; [6]
  Best response MR: 0 (0) no. (%)
  Best response PD: 0 (0) no. (%)
  Best response PR: 0 (0) no. (%)
  Best response SD: 1 (100.0) no. (%)
  Clinical benefit rate: 1 (100.0) no. (%)
  ORR: 0 (0) no. (%)
[3]; HCL, evaluable n = 1
  Best response MR: 0 (0) no. (%)
  Best response PD: 0 (0) no. (%)
  Best response PR: 0 (0) no. (%)
  Best response SD: 1 (100.0) no. (%)
  Clinical benefit rate: 1 (100.0) no. (%)
  ORR: 0 (0) no. (%)
[3]; MM, evaluable n = 11
  Best response PD: 7 (63.6) no. (%)
  Best response SD: 2 (18.2) no. (%)
  Clinical benefit rate: 4 (36.4) no. (%)
  ORR: 1 (9.1) no. (%)
[3]; [7]
  Best response MR: 0 (0) no. (%)
  Best response PD: 2 (100.0) no. (%)
  Best response PR: 0 (0) no. (%)
  Best response SD: 0 (0) no. (%)
  Clinical benefit rate: 0 (0) no. (%)
  ORR: 0 (0) no. (%)
[3]; NHL, evaluable n = 13
  Best response PD: 5 (38.5) no. (%)
  Best response PR: 0 (0) no. (%)
  Best response SD: 7 (53.8) no. (%)
  Clinical benefit rate: 8 (61.5) no. (%)
  ORR: 0 (0) no. (%)
[3]; [8]
  Best response MR: 2 (7.1) no. (%)
  Best response PD: 14 (50.0) no. (%)
  Best response PR: 1 (3.6) no. (%)
  Best response SD: 11 (39.3) no. (%)
  Clinical benefit rate: 14 (50.0) no. (%)
  ORR: 1 (3.6) no. (%)
[4]; 400 mg
  Steady-state mean (CV%) AUC0-24h: 10,130 (40%) ng•h/mL
  Steady-state mean (CV%) Cmax: 981 (43%) ng/mL
[4]; multiple oral daily dosing
  Accumulation ratio: approximately 1
[4]; [9]
  AUC0-24: 261 ng·h/mL
  Cmax: 39.1 ng/mL
  T1/2: 2.84 h
  Tmax: 3 h
[4]; [10]
  AUC0-24: 1800 ng·h/mL
  Cmax: 229 ng/mL
  T1/2: 3.85 h
  Tmax: 6 h
[4]; [11]
  AUC0-24: 2410 ± 370 ng·h/mL
  Cmax: 294 ± 4 ng/mL
  T1/2: 3.84 ± 0.16 h
[4]; single oral administration, 200 mg, 2 subjects, Median (range)
  Tmax: 4 (4~4) h
[4]; [12]
  AUC0-24: 6850 ± 2910 ng·h/mL
  Cmax: 822 ± 334 ng/mL
  T1/2: 4.43 ± 0.57 h
[4]; single oral administration, 400 mg, 8 subjects, Median (range)
  Tmax: 6 (4~8) h
[4]; [13]
  AUC0-24: 7810 ± 2840 ng·h/mL
  Cmax: 761 ± 298 ng/mL
  T1/2: 4.68 ± 1.03 h
[4]; single oral administration, 600 mg, 7 subjects, Median (range)
  Tmax: 6 (4~8) h
[4]; [14]
  AUC0-24: 7250 ± 2240 ng·h/mL
  Cmax: 982 ± 384 ng/mL
  T1/2: 4.34 ± 0.53 h
[4]; single oral administration, 800 mg, 7 subjects, Median (range)
  Tmax: 4 (4~6) h
[4]; [15]
  AUC0-24: 18300 ± 13100 ng·h/mL
  Cmax: 1690 ± 1220 ng/mL
  T1/2: 6.10 ± 1.52 h
[4]; single oral administration, 1,000 mg, 6 subjects, Median (range)
  Tmax: 8 (6~8) h
[4]; [16]
  AUC0-24: 12300 ± 4820 ng·h/mL
  Cmax: 1200 ± 480 ng/mL
  T1/2: 4.86 ± 1.01 h
[4]; single oral administration, 1,200 mg, 6 subjects, Median (range)
  Tmax: 6 (3~8) h
Patients with CLL/SLL; 5 patients with higher risk of TLS
  Median time to 50% ALC reduction: 3 (range, 2-4) days
Patients with CLL/SLL; from ramp-up D1 to C1D1
  Mean decrease in ALC: 69.4%
Patients with CLL/SLL; from ramp-up Day 1 to C2D1 (completion of first cycle)
  Mean decrease in ALC: 92.8%

## CC1(C)CCC(CN2CCN(c3ccc(C(=O)NS(=O)(=O)c4ccc(NCC5CCOCC5)c([N+](=O)[O-])c4)c(Oc4cnc5[nH]ccc5c4)c3)CC2)=C(c2ccc(Cl)cc2)C1 [venetoclax]
[5]
  Patients with grade 3/4 neutropenia who may require G-CSF support or dose reductions: ~ 75%
  Recipients experiencing infection: 72%
[5]; real-world-evidence studies
  Grade ≥ 2 diarrhea, recipients: up to 18%
  Grade ≥ 3 neutropenia, recipients: up to 47%
  Grade ≥ 3 neutropenic fever, recipients: up to 13%
  Grade ≥ 3 thrombocytopenia, recipients: up to 36%
  TLS, recipients: up to 13.4%

— PMC10330157 (Clinical cancer research : an official journal of the …, 2023)
